Test results: ChEMBL document CHEMBL4819122, “Novel 4-(piperazin-1-yl)quinolin-2(1H)-one bearing thiazoles with antiproliferative activity through VEGFR-2-TK inhibition” (Bioorg Med Chem, 2021)
Activity calls are given as the source filed them. No cut-off for these calls is given here.

What was measured:
T47D [1] = experiment: Induction of apoptosis in human T47D cells assessed as total apoptotic cells after 24 hrs by Annexin V-FITC/propidium iodide staining based flow cytometric analysis (reference value: 2.61 %); format: functional
EKVX = experiment: Cytotoxicity against human EKVX assessed as growth inhibition at 10 uM by NCI protocol relative to control; format: functional; details: read-out: GI
Method in brief: (§1)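 Run by NCI as a single-dose screen at 10 μM across the sixty-cell-line panel, which covers nine human tumour tissue types. The read-out is percent growth inhibition of treated cells relative to untreated cells.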

T47D [2] = experiment: Cytotoxicity against human T-47D assessed as growth inhibition at 10 uM by NCI protocol relative to control; format: functional; details: read-out: GI
Method in brief: (§2)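 Run by the NCI under its standard protocol: one dose of 10 μM against a sixty-line panel from nine human tumour tissues. Result given as percent growth inhibition of treated cells relative to untreated cells.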

UO-31 = experiment: Cytotoxicity against human UO31 assessed as growth inhibition at 10 uM by NCI protocol relative to control; format: functional; details: read-out: GI; method in brief: as §2
MCF10 = experiment: Cytotoxicity against human MCF10 cells assessed as reduction in cell viability after 3 hrs by MTT assay; details: MCF10, 3 h
SR = experiment: Cytotoxicity against human SR assessed as growth inhibition at 10 uM by NCI protocol relative to control; format: functional; details: read-out: GI; method in brief: as §2
T47D [3] = experiment: Induction of cell cycle arrest in human T47D cells assessed as increase in accumulation at G0/G1 phase after 24 hrs by propidium iodide/Annexin V staining based FACScan flow cytometry(reference value: 52.59%); format: functional
T47D [4] = experiment: Induction of apoptosis in human T47D cells assessed as late apoptotic cells after 24 hrs by Annexin V-FITC/propidium iodide staining based flow cytometric analysis (reference value: 0.21 %); format: functional
A498 = experiment: Cytotoxicity against human A498 assessed as growth inhibition at 10 uM by NCI protocol relative to control; format: functional; details: read-out: GI; method in brief: as §1
HCT-116 = experiment: Cytotoxicity against human HCT-116 assessed as growth inhibition at 10 uM by NCI protocol relative to control; format: functional; details: read-out: GI; method in brief: as §1
UACC-62 = experiment: Cytotoxicity against human UACC-62 assessed as growth inhibition at 10 uM by NCI protocol relative to control; format: functional; details: read-out: GI; method in brief: as §2
SF-539 = experiment: Cytotoxicity against human […] assessed as growth inhibition at 10 uM by NCI protocol relative to control; format: functional; details: read-out: GI; method in brief: as §1
786-0 = experiment: Cytotoxicity against human 786-0 assessed as growth inhibition at 10 uM by NCI protocol relative to control; format: functional; details: read-out: GI; method in brief: as §1
MOLT-4 = experiment: Cytotoxicity against human MOLT-4 assessed as growth inhibition at 10 uM by NCI protocol relative to control; format: functional; details: read-out: GI; method in brief: as §1
T47D [5] = experiment: Induction of apoptosis in human T47D cells assessed as necrotic cells after 24 hrs by Annexin V-FITC/propidium iodide staining based flow cytometric analysis (reference value: 1.74%); format: functional
T47D [6] = experiment: Induction of cell cycle arrest in human T47D cells assessed as increase in accumulation at S phase after 24 hrs by propidium iodide/Annexin V staining based FACScan flow cytometry(reference value: 34.62%); format: functional
T47D [7] = experiment: Induction of cell cycle arrest in human T47D cells assessed as increase in accumulation at pre G1 phase after 24 hrs by propidium iodide/Annexin V staining based FACScan flow cytometry(reference value: 2.61%); format: functional
MDA-MB-435 = experiment: Cytotoxicity against human MDA-MB-435 assessed as growth inhibition at 10 uM by NCI protocol relative to control; format: functional, cell-based; method in brief: as §1
HOP-92 = experiment: Cytotoxicity against human HOP-92 assessed as growth inhibition at 10 uM by NCI protocol relative to control; format: functional; details: read-out: GI; method in brief: as §1
T47D [8] = experiment: Induction of cell cycle arrest in human T47D cells assessed as increase in accumulation at G2/M phase after 24 hrs by propidium iodide/Annexin V staining based FACScan flow cytometry(reference value: 12.79%); format: functional
IGROV-1 = experiment: Cytotoxicity against human IGROVI assessed as growth inhibition at 10 uM by NCI protocol relative to control; format: functional; details: read-out: GI; method in brief: as §1
CAKI-1 = experiment: Cytotoxicity against human Caki1 assessed as growth inhibition at 10 uM by NCI protocol relative to control; format: functional; details: read-out: GI; method in brief: as §1
T47D [9] = experiment: Cytotoxicity against human T47D cells assessed as reduction in cell viability after 3 hrs by MTT assay
T47D [10] = experiment: Induction of apoptosis in human T47D cells assessed as early apoptotic cells after 24 hrs by Annexin V-FITC/propidium iodide staining based flow cytometric analysis (reference value: 0.66 %); format: functional
MDA-MB-468 = experiment: Cytotoxicity against human MDA-MB-468 assessed as growth inhibition at 10 uM by NCI protocol relative to control; format: functional; details: read-out: GI; method in brief: as §1

Question: Which Activity (T47D [1]) does the source give for `O=C(CN1CCN(c2cc(=O)[nH]c3ccc(F)cc23)CC1)Nc1nc(-c2ccccc2)cs1` here?
Answer: 43.05%

Question: And the inhibition of growth at 10 µM (EKVX)?
Answer: 14.6%

Question: And the inhibition of growth at 10 µM (T47D [2])?
Answer: 29.6%

Question: What about the inhibition of growth at 10 µM (UO-31) of the same compound?
Answer: 24.2%

Question: And the IC50 (MCF10)?
Answer: 39.4 µM

Question: What about the inhibition of growth at 10 µM (SR) of the same compound?
Answer: 21.2%

Question: And the Activity (T47D [3])?
Answer: 41.31%

Question: And the Activity (T47D [4])?
Answer: 27.88%

Question: What about the inhibition of growth at 10 µM (A498) of the same compound?
Answer: 27.9%

Question: And the inhibition of growth at 10 µM (HCT-116)?
Answer: 16%

Question: What about the inhibition of growth at 10 µM (UACC-62) of the same compound?
Answer: 14.4%

Question: What about the inhibition of growth at 10 µM (SF-539) of the same compound?
Answer: 13.3%

Question: What about the inhibition of growth at 10 µM (786-0) of the same compound?
Answer: 10.3%

Question: What about the inhibition of growth at 10 µM (MOLT-4) of the same compound?
Answer: 13.3%

Question: What about the Activity (T47D [5]) of the same compound?
Answer: 12.86%

Question: What about the Activity (T47D [6]) of the same compound?
Answer: 52.39%

Question: And the Activity (T47D [7])?
Answer: 43.05%

Question: And the “growth inhibition (GI)” value (MDA-MB-435)?
Answer: inactive

Question: What about the inhibition of growth at 10 µM (HOP-92) of the same compound?
Answer: 10.9%

Question: And the Activity (T47D [8])?
Answer: 6.3%

Question: What about the inhibition of growth at 10 µM (IGROV-1) of the same compound?
Answer: 16.1%

Question: What about the inhibition of growth at 10 µM (CAKI-1) of the same compound?
Answer: 17.4%

Question: And the IC50 (T47D [9])?
Answer: 7.2 µM

Question: What about the Activity (T47D [10]) of the same compound?
Answer: 2.31%

Question: And the inhibition of growth at 10 µM (MDA-MB-468)?
Answer: 12.5%
